This passage reports Activity and IC50 results from ChEMBL document CHEMBL1157951, “Weakly antimalarial flavonol arabinofuranosides from Calycolpus warszewiczianus” (J Nat Prod, 2006).

Test [1] deals with Leishmania mexicana. Description: Antileishmanial activity against Leishmania mexicana WHO-MOHM/B2/82/BELZ promastigote at 40 ug/mL by XTT assay. Format: functional, organism-based. The gist of the method:
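Promastigotes of L. mexicana (WHO-MOHM/B2/82/BELZ), cultured by established protocols, in a colorimetric growth assay; read-out is reduction of the tetrazolium salt XTT to a water-soluble formazan. Compounds tested at 40 µg/mL.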

For test [2], the system named is Plasmodium falciparum. Description: Antiplasmodial activity against chloroquine-resistant Plasmodium falciparum W2. Format: functional, organism-based.
Test [3] concerns Trypanosoma cruzi. Nature of the test: Antitrypanosomal activity against Trypanosoma cruzi Tulahuen at 50 ug/mL by beta-galactosidase assay. Format: functional, organism-based. The gist of the method:
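A transgenic T. cruzi expressing β-galactosidase (Tulahuen strain, clone C4) was used. Growth of the intracellular stage was read from cleavage of the colorimetric substrate chlorophenol red-β-D-galactoside. Compounds tested at 50 µg/mL.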

Test [4] relates to Vero. Nature of the test: Cytotoxicity against african green monkey Vero cells after 4 hrs by MTT assay. The following applies: Chlorocebus sabaeus. The class given is cell-based.

Calls of active or inactive are those of the source. The calls are words filed in the database; no cut-off is given here.

Regarding `O=C(Oc1cc(O)cc2oc(-c3ccc(O)c(O)c3)c(O[C@@H]3O[C@@H](CO)[C@H](O)[C@H]3O)c(=O)c12)c1cc(O)c(O)c(O)c1`, the result in test [1] and in test [3] was inactive. Besides, the IC50 came out at 14.5 µM in test [2] and 86.5 µM in test [4].

Turning to `CC(=O)OC[C@@H]1O[C@@H](Oc2c(-c3cc(O)c(O)c(O)c3)oc3cc(O)cc(O)c3c2=O)[C@H](O)[C@H]1OC(C)=O`, the result in test [1] and in test [3] was inactive. In test [4], half-maximal inhibition (IC50) required 456 µM.

For `Oc1cc(O)c2c(c1)O[C@H](c1ccc(O)c(O)c1)[C@H](O)C2` [(-)-EPICATECHIN], the IC50 in test [2] was > 50 µM; in test [4], 184 µM.

With `CC(=O)O[C@@H]1[C@@H](O)[C@H](Oc2c(-c3cc(O)c(O)c(O)c3)oc3cc(O)cc(O)c3c2=O)O[C@H]1CO`, the outcome in test [1] and in test [3] was inactive.

As for `O=c1c(O[C@@H]2O[C@@H](CO)[C@H](O)[C@H]2O)c(-c2cc(O)c(O)c(O)c2)oc2cc(O)cc(O)c12`, the outcome in test [1] and in test [3] was inactive. The IC50 in test [2] is 27.8 µM.
